This is an account of results in ChEMBL document CHEMBL1144729, “N-pyridin-3-yl- and N-quinolin-3-yl-benzamides: modulators of human vanilloid receptor 1 (TRPV1)” (Bioorg Med Chem Lett, 2008).

For orientation: Ki means the equilibrium dissociation constant of an inhibitor or competing ligand from its target. Usually IC50 stands for the midpoint of a concentration-inhibition curve. By EC50 is commonly meant the midpoint of the concentration-response curve. What is called half-life is how long it takes for the measured level to halve. High values mean slow loss, low ones fast loss. Usually clearance stands for the rate of elimination divided by the concentration. The bioavailability is dose-corrected exposure relative to a reference, in per cent. The low end stands for poor availability, the high end for good availability.

The structures appear in SMILES notation.

For data set [1], the target named is T1, Transient receptor potential cation channel subfamily V member 1 (Homo sapiens, UniProt Q8NER1). As to the kind of experiment: Displacement of [3H]RTX from human TRPV1 receptor expressed in HEK293 cells. It counts as cell-based. In short, it runs like this: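 Membranes from HEK293 stably expressing human TRPV1, prepared by homogenisation and differential centrifugation. Binding buffer: 20 mM Hepes pH 7.4, 5.8 mM NaCl, 320 mM sucrose, 2 mM MgCl2, 0.75 mM CaCl2, 5 mM KCl. Incubated 60 min at 37 °C with 0.3–0.6 nM [3H]-RTX. Cooled on ice, alpha-acid glycoprotein added, pellet counted by scintillation. Nonspecific binding defined with 200 nM unlabeled RTX.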
T1 sequence (Q8NER1 whole entry): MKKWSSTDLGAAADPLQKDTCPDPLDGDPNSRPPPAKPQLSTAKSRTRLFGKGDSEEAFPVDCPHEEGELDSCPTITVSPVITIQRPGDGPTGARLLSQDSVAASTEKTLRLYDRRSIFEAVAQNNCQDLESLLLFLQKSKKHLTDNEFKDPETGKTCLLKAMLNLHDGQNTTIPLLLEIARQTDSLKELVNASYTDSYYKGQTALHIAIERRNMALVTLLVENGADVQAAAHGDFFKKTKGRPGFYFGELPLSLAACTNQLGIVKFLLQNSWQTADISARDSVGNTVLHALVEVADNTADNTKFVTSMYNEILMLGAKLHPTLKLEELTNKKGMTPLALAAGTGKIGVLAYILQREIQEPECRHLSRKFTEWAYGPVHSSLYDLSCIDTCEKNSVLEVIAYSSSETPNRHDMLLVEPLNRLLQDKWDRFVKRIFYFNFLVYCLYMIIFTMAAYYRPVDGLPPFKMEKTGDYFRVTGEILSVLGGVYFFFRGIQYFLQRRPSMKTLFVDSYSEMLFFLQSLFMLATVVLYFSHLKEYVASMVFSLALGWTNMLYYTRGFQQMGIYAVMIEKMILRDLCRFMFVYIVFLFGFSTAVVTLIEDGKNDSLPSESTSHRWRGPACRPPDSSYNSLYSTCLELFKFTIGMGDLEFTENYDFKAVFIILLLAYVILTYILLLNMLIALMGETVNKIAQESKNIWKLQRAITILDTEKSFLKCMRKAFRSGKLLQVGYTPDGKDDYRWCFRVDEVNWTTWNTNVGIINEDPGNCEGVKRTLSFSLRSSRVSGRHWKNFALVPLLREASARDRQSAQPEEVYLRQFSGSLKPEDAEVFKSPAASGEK
(In general: In a radioligand displacement assay an active substance lowers the binding of a labelled ligand.)

Data set [2] concerns the target T1, Transient receptor potential cation channel subfamily V member 1. The data set can be described thus: Activity at human TRPV1 in HEK cells assessed by measuring capsaicin-induced calcium level by FLIPR technology. It counts as cell-based, HEK293. In short, it runs like this: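 Stably transfected hTRPV1/HEK cells plated on poly-D-lysine and used 2 days later. Loaded with Fluo-3/AM for 1 h, then given a single concentration of compound. Antagonist potency protocol taken from earlier work.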

Data set [3] in a line: Elimination half life in Sprague-Dawley rat. It counts as ADME, organism-based. The following applies: in vivo. In short, it runs like this:
(§1)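 Pharmacokinetics measured in male Sprague–Dawley rats after intravenous and oral dosing.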

The test system of a further data set is Rattus norvegicus. As to the kind of experiment: Reversal of CFA-induced thermal hyperalgesia in Sprague-Dawley rat at 30 mg/kg, po. It counts as functional. In short, it runs like this:
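Thermal hyperalgesia induced by CFA injection in Sprague–Dawley rats. Radiant-heat withdrawal latency measured on a warm glass surface after about 10 min acclimation, before and 24 h after CFA. Single oral dose given, latencies reassessed at 100 min post-dose and compared with vehicle. Analysis by two-way ANOVA with Bonferroni post hoc test, p < 0.05.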

A short description of data set [4]: Metabolic stability in rat liver microsomes after 15 mins. The following applies: read-out: Stability. It counts as ADME, Microsome. The procedure, abridged: (§2)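 Compound incubated with rat or human liver microsomes. Percent of parent remaining measured after 15 min.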
(Microsomes from liver hold many membrane-bound enzymes, among them those of drug oxidation.)

Data set [5] can be described thus: Clearance in Sprague-Dawley rat. It counts as ADME, organism-based. As to conditions: in vivo. In short, it runs like this: as §1
Data set [6] is described as follows: Oral bioavailability in Sprague-Dawley rat. Type of data set: ADME, organism-based. The following applies: in vivo. In short, it runs like this: as §1
A short description of data set [7]: Metabolic stability in human liver microsomes after 15 mins. Type of data set: ADME, Microsome. As to conditions: read-out: Stability. The procedure, abridged:
as §2

As for `CCCCc1ccc(C(=O)Nc2cnc3ccccc3c2)cc1`, the Ki in data set [1] came out at 53 nM. In addition, in data set [2], the IC50 came out at 230 nM.

Regarding `CCCCCCCCN(C)c1ccc(C(=O)Nc2cnc3ccccc3c2)cc1`, the affinity in data set [1] corresponds to a Ki of 15 nM.

In the case of `CCCCCCCCCCc1ccc(C(=O)Nc2cccnc2)cc1`, the inhibition constant (Ki) in data set [1] was 607 nM. Moreover, the EC50 in data set [2] is greater than 30000 nM.

For the molecule `CCCCCc1ccc(CC(=O)Nc2cccnc2)cc1`, the Ki in data set [1] was 7260 nM. Moreover, in data set [2], the EC50 was greater than 5000 nM.

As to `CN(c1ccc(C(=O)Nc2cnc3ccccc3c2)cc1)C1CCCCC1`, in data set [3], the half-life turned out to be 1.67 h. For the same molecule, the Activity in the data set with Rattus norvegicus is greater than 80%. Also, the values for the remaining at 0.25 h in data set [4] and in data set [7] were 45% and 25%, respectively. In data set [5], this molecule had a clearance of 20 mL/min/kg. Moreover, the bioavailability in data set [6] stood at 70%.

`CCCc1ccc(C(=O)Nc2cnc3ccccc3c2)cc1`: in data set [1], the Ki was determined as 60 nM. Also, the IC50 in data set [2] came out at 130 nM.

Molecule `CCCCCCCc1ccc(C(=O)Nc2cnc3ccccc3c2)cc1` yielded an inhibition constant (Ki) in data set [1] of 3520 nM. Moreover, the IC50 in data set [2] was greater than 30000 nM.

The molecule `CCCCCc1ccc(NC(=O)c2cccnc2)cc1` yielded a Ki in data set [1] greater than 3000 nM. Further, the concentration for a half-maximal effect (EC50) in data set [2] was greater than 5000 nM.

`CCCCN(C)c1ccc(C(=O)Nc2cnc3ccccc3c2)cc1`: the IC50 in data set [2] came to 66 nM.

Take `CN(CC1CCCCC1)c1ccc(C(=O)Nc2cnc3ccccc3c2)cc1`: affinity in data set [1] was put at a Ki of 16 nM. For the same molecule, in data set [2], the IC50 was 170 nM.
